Results on 21 molecules are retold here after PMC6075869 (Journal of medicinal chemistry, 2017).

The Ki is the dissociation constant of the complex between target and ligand, obtained from inhibition or displacement. By IC50 is commonly meant the concentration at which inhibition is half-maximal.

The target in experiment [1] is metabotropic glutamate receptor 2. Particulars: cited from earlier work.
The target of experiment [2] is metabotropic glutamate receptor 3. The following applies: cited from earlier work.
Experiment [3] concerns the target histamine H3 receptor. Particulars: cited from earlier work.
For experiment [4], the system named is vesicular acetylcholine transporter. Particulars: cited from earlier work.
In experiment [5] the target is σ opioid receptor. The following applies: cited from earlier work.
Experiment [6] addresses nAchR α3β4 (Rattus norvegicus, UniProt P04757+P12392). In words: Radioligand binding assay. Particulars: for ligand efficiency (LE): calculated from Ki.
The target of experiment [7] is 5-HT1B receptor. Particulars: agonist; cited from earlier work.
Experiment [8] has as its target 5-HT1A receptor. Particulars: agonist; cited from earlier work.
The target in experiment [9] is 5-HT2 receptor. The following applies: agonist; cited from earlier work.
The target of experiment [10] is 5-HT3 receptor. Particulars: antagonist; cited from earlier work.
Experiment [11] has as its target HIV type 1 protease. Particulars: cited from earlier work.
In experiment [12] the test system is carbonic anhydrase II. Particulars: cited from earlier work.
For experiment [13], the system named is human sodium/glucose cotransporter 1. Particulars: cited from earlier work.
In experiment [14] the test system is human sodium/glucose cotransporter 2. The following applies: cited from earlier work.
For experiment [15], the target named is human nicotinic acetylcholine receptor (nAchR) α2β4. In words: Radioligand binding assay.
For experiment [16], the target named is nAchR α4β4 (Rattus norvegicus, UniProt P09483+P12392). In words: Radioligand binding assay. A digest of the protocol:
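Ki from radioligand binding run by the NIMH PDSP protocols. Ligand efficiency derived from Ki as LE = −RT(lnKi)/Nheavy ≈ −1.373 log10Ki/Nheavy. R is the gas constant, T is the experimental temperature in Kelvin, and Nheavy is the heavy-atom count. LE is expressed in kcal/mol/heavy atom.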

Experiment [17] deals with muscarinic acetylcholine receptor M1. Particulars: cited from earlier work.
Experiment [18] concerns the target muscarinic acetylcholine receptor M2. The following applies: cited from earlier work.
Experiment [19] has as its system inducible human nitric-oxide synthase. Particulars: cited from earlier work.
For experiment [20], the system named is brain human nitric-oxide synthase. Particulars: cited from earlier work.
The test system of experiment [21] is endothelial human nitric-oxide synthase. The following applies: cited from earlier work.
For experiment [22], the target named is muscarinic acetylcholine receptor (mAchR) M5 (Homo sapiens, UniProt P08912). Nature of the experiment: Radioligand binding assay.
muscarinic acetylcholine receptor (mAchR) M5, sequence (P08912 whole entry): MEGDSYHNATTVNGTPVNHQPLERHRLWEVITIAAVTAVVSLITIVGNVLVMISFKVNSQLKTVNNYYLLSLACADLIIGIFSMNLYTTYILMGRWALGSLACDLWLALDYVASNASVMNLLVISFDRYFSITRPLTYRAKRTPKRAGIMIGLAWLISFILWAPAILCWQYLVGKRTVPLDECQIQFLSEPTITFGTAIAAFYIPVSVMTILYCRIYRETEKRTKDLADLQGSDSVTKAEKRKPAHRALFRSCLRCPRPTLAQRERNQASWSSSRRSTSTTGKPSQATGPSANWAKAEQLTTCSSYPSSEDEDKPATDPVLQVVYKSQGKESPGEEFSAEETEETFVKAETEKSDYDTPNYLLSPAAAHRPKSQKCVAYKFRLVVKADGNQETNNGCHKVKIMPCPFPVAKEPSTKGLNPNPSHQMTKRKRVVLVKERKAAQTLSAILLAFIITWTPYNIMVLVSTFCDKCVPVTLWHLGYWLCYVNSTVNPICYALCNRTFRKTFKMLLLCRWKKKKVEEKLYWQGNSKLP
The subject of experiment [23] is M5. Nature of the experiment: Tango assay, agonist activity on M5. It counts as cell-based.
For experiment [24], the system named is M5. In words: Functional assay, antagonist activity on M5. It counts as cell-based.
Experiment [25] deals with muscarinic receptor M1. In words: Radioligand binding assay. The following applies: no significant affinity up to 10 μM.
The subject of experiment [26] is muscarinic receptor M2. In words: Radioligand binding assay. Particulars: no significant affinity up to 10 μM.
The test system of experiment [27] is muscarinic M3 receptor. In words: Radioligand binding assay.
Experiment [28] relates to muscarinic receptor M4. Nature of the experiment: Radioligand binding assay. The following applies: no significant affinity up to 10 μM.
For experiment [29], the system named is muscarinic M3 receptor. Nature of the experiment: Functional assay, agonist activity on M3. It counts as cell-based.

nAchR α3β4, sequence (P04757 26-499): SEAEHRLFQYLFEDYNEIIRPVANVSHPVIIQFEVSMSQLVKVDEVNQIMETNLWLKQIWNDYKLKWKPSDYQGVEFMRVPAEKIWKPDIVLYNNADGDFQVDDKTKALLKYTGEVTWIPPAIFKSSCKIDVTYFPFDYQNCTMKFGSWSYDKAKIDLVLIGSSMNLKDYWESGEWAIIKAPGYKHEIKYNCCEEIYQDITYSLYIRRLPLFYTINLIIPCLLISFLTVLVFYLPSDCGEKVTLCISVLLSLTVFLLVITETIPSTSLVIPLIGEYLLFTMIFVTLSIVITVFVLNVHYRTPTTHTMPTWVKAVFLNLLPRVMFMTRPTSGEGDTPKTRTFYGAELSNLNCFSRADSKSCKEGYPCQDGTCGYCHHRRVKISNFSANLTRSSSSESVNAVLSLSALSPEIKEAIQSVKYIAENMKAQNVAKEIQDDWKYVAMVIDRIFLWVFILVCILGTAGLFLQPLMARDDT
nAchR α3β4, sequence (P12392 21-495): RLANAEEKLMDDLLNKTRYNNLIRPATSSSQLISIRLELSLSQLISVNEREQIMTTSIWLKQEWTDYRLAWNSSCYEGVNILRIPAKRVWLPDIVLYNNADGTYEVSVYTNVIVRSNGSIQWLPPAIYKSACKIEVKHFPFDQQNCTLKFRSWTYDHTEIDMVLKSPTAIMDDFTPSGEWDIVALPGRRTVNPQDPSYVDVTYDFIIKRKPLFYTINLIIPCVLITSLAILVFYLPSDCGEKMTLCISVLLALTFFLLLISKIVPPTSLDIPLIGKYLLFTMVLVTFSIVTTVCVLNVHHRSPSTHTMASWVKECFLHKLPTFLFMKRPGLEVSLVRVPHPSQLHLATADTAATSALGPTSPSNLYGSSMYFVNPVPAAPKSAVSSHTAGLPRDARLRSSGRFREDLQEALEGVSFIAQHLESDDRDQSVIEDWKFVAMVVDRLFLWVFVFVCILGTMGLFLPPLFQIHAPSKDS
nAchR α4β4, sequence (P09483 31-630): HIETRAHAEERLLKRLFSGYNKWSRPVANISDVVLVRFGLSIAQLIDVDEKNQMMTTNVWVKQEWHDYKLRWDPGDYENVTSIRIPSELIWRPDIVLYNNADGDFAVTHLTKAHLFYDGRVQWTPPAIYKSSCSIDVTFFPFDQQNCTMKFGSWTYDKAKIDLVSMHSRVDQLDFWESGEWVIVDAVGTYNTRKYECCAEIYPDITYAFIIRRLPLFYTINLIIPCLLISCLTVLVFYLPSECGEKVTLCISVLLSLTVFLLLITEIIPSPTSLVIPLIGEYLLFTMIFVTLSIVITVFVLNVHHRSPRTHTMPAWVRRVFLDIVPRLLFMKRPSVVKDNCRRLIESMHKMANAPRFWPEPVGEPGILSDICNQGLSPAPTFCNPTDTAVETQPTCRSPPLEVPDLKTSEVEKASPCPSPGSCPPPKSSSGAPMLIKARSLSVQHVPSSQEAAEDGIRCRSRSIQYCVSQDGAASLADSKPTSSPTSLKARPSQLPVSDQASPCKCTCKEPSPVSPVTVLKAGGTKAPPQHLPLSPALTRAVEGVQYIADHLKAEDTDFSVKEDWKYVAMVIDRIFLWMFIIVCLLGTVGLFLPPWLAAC
nAchR α4β4, sequence (P12392 21-495): as the sequence (P12392 21-495) above

As to `N[C@@]1(C(=O)O)C[S+]([O-])[C@H]2[C@H](C(=O)O)[C@H]21` (stereo partly shown) [CHEMBL218710], the Ki in experiment [1] was 508 nM; in experiment [2], 447 nM.

With `C[C@@H]1CCCN1CCc1ccns1` [CHEMBL255141], the Ki in [3] was 17 nM.

Turning to `OC1CCCCC1N1CCC(C2CCN(C3CCCCC3O)CC2)CC1` (stereo not shown) [CHEMBL20429], the affinity in [4] is 200 nM.

With `C[C@@H]1CCCN1CCc1ccccn1` [CHEMBL270807], in [3], the Ki is 200 nM.

In the case of `CN(CCc1ccc2ccccc2c1)[C@H]1CCCC[C@H]1N1CCCC1` [CHEMBL606937], in experiment [5], the IC50 is 37 nM.

As to `N[C@@]1(C(=O)O)CS[C@H]2[C@H](C(=O)O)[C@H]21` [CHEMBL8839], the inhibition constant (Ki) in experiment [1] is 40.6 nM; in [2], 4.7 nM.

On to `Clc1cccc(SC2CCNCC2)n1` [Anpirtoline], for which the Ki in [6] was 3410 nM; in experiment [7], 28 nM; in experiment [8], 150 nM; in [9], 1490 nM; in experiment [10], 30 nM. For the same molecule, in experiment [6], the “ligand efficiency (LE)” value is recorded as 0.536 kcal/mol/heavy atom.

Take `O=C1N(Cc2ccccc2)[C@@H](Cc2ccccc2)[C@H](O)[C@@H](O)[C@H](Cc2ccccc2)N1Cc1ccccc1` [CHEMBL148543]: in experiment [11], the Ki was 560 nM.

In the case of `NS(=O)(=O)c1cc2c(s1)SCCC2=O` [CHEMBL158261], in [12], the affinity is listed as 3.6 nM.

In the case of `CCOc1ccc(Cc2cc([C@@H]3O[C@H](CO)[C@@H](O)[C@H](O)[C@H]3O)ccc2Cl)cc1` [CHEMBL3125318], the IC50 is 3100 nM in experiment [13] and […] in experiment [14].

Turning to `NC1CCCC1c1ccccc1` (stereo not shown) [cypenamine], the Ki was determined as 4650 nM in [15], 2690 nM in experiment [6] and 4110 nM in experiment [16]. In addition, the “ligand efficiency (LE)” value in [6] is given as 0.637 kcal/mol/heavy atom; in [16] (calculated from Ki), 0.616 kcal/mol/heavy atom.

Consider `C[C@@H]1OC(=O)[C@@H]2C[C@@H]3CCCC[C@@H]3[C@@H](/C=C/[C@H]3CCC[C@H](C)N3C)[C@H]12` [CHEMBL301670], for which the IC50 in experiment [17] is 427 nM; in [18], 95.5 nM.

Take `NS(=O)(=O)c1cc2c(s1)S(=O)(=O)CCC2` [CHEMBL333193]: the affinity in [12] is on record as 3.3 nM.

`NC1=NCCCS1` [CHEMBL306541]: the figures for the IC50 in experiment [19], in experiment [20] and in experiment [21] were 2900 nM, 3200 nM and 7100 nM, respectively.

In the case of `CCC(=O)OC1(c2ccccc2)CCN(C)CC1C` (stereo not shown) [Alphaprodine], in [22], the affinity corresponds to a Ki of 771 nM. For the same molecule, the “ligand efficiency (LE)” value in experiment [22] (calculated from Ki) was 0.442 kcal/mol/heavy atom. In addition, in experiment [23], the “agonist activity on M5” value is given as “no agonist activity”. Further, in [24], the “antagonist activity on M5” value is “antagonist”. Further, the affinity in [25], in experiment [26], in experiment [27] (no significant affinity up to 10 μM) and in experiment [28] was over 10 µM throughout. For the same molecule, in experiment [27], the “binding to M3” value is on record as “did not bind”. The “agonist activity on M3” value in [29] is “no agonist activity”.

Consider `OC1CCCCC1N1CCC(C2CCCCC2)CC1` (stereo not shown) [CHEMBL21309], for which the affinity in experiment [4] is reported as 40 nM.

Take `C[C@@H]1OC(=O)[C@H]2C[C@H]3CCCC[C@H]3[C@H](/C=C\[C@H]3CCC[C@H](C)N3C)[C@@H]12` [CHEMBL58824]: the IC50 in experiment [17] and in [18] was 851 nM in each case.

For `O=C1N(Cc2ccc(O)cc2)[C@H](Cc2ccccc2)[C@H](O)[C@@H](O)[C@@H](Cc2ccccc2)N1Cc1ccc(O)cc1` [CHEMBL35860], the Ki in experiment [11] is 0.12 nM.

`N#Cc1ccc(Cc2cc([C@@H]3O[C@H](CO)[C@@H](O)[C@H](O)[C@H]3O)ccc2Cl)cc1` [CHEMBL1807550]: the IC50 was 10 nM in [13] and 10000 nM in [14].

As to `NC1=NCCCSC1` [CHEMBL186856], the IC50 in experiment [19] is 1200 nM; in experiment [20] it was 2800 nM; in experiment [21], 10500 nM.

For `CN(CCc1ccc2c(c1)OCO2)[C@@H]1CCCC[C@@H]1N1CCCC1` [CHEMBL606938], in experiment [5], the IC50 was 34 nM.
